The text below walks through data of the array DNA melting data of Ke et al. (doi:10.1101/2024.01.08.574731).

Data set [1] is described as follows: folding enthalpy; higher = less favourable; fluorescence melt of hairpins on a sequencing array, two-state fit. To be noted: sodium 0.088 M. The method in brief: (§1)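 Melting temperature and folding enthalpy were derived from bootstrapped two-state fits. The fitted temperatures were raised by 9.35 °C to agree with UV melts, and four replicates were combined by inverse variance. The underlying data were Cy3 fluorescence images of library hairpins, with annealed Cy3 and quencher oligos, on a sequenced MiSeq flow cell in 50 mM Na-HEPES pH 8.0, 25 mM NaCl, taken in 2.5 °C steps up to 60 °C, normalised to pre-quench Cy3 and to control constructs.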

The nature of data set [2]: melting temperature; fluorescence melt of hairpins on a sequencing array, two-state fit, raised by 9.35 °C to match UV melts. To be noted: sodium 0.088 M. The gist of the method:
as §1

On to GTCTTGGGAAACCGAGAC ((((.((....)).)))), for which, in data set [1], the folding enthalpy is -33 kcal/mol. In addition, in data set [2], the Tm worked out at 49.9 °C.
With GTCTTTCGAAAGAACGAC (((.(((....))).))), the folding enthalpy in data set [1] is -40.9 kcal/mol. The Tm in data set [2] is 41 °C.
On to GTGAAAACGAAAGTTCAC (((..(((....)))))), for which the folding enthalpy in data set [1] is -21.7 kcal/mol. In addition, the Tm in data set [2] stood at 38.4 °C.
The matching figures for GTGAAACCGAAAGGTCAC (((..(((....)))))): -20.4 kcal/mol and 42 °C.
For the sequence GTGAAATCGAAAGATCAC (((..(((....)))))), in data set [1], the folding enthalpy was -17 kcal/mol. The Tm in data set [2] came to 32.8 °C.
Turning to GTGAACCGAAAGGTCCAC (((.(((....))).))), the folding enthalpy in data set [1] is -24.6 kcal/mol. The Tm in data set [2] was 49.8 °C.
As to GTGAACCGAAAGGTGCAC (((.(((....))).))), the folding enthalpy in data set [1] was -39.6 kcal/mol. Besides, the Tm in data set [2] is 60.7 °C.
The matching figures for GTGAACGAAAGTTACCAC ((((((....)))..))): -15.3 kcal/mol and 26 °C.
The matching figures for GTGAACGAAAGTTCAC ((((((....)))))): -26 kcal/mol and 68.6 °C.
In the case of GTGAACGAAAGTTCCAC ((((((....))).))), the folding enthalpy in data set [1] was -15.9 kcal/mol. Further, the Tm in data set [2] came out at 39.9 °C.
The matching figures for GTGAACGAAAGTTGACAC ((((((....)))..))): -18.6 kcal/mol and 34.8 °C.
The matching figures for GTGAACGAAAGTTTACAC ((((((....)))..))): -18.6 kcal/mol and 39.6 °C.
The matching figures for GTGAACGAAAGTTTCAC ((((((....))).))): -22 kcal/mol and 47.9 °C.
Take GTGAACGGAAACGTTTAC ((.((((....)))).)): the folding enthalpy in data set [1] is -29.6 kcal/mol. In addition, the Tm in data set [2] turned out to be 46.9 °C.
Regarding GTGAACTCGAAAGAGCAC (((..(((....)))))), the folding enthalpy in data set [1] was -13.4 kcal/mol. In data set [2], the Tm is 35.1 °C.
In the case of GTGAAGGCGAAAGCCCAC (((..(((....)))))), the folding enthalpy in data set [1] is -15.6 kcal/mol. Moreover, in data set [2], the Tm was 46.7 °C.
The matching figures for GTGAAGGGAAACCTTCAC (((((((....))))))): -46.1 kcal/mol and 60 °C.
Take GTGAAGGGAAACCTTTAC ((.((((....)))).)): in data set [1], the folding enthalpy was -25.3 kcal/mol. Moreover, the Tm in data set [2] was 39.6 °C.
The matching figures for GTGAAGGGAAACCTTTGC (..((((....))))..): -20.1 kcal/mol and 31.7 °C.
The matching figures for GTGAATACGAAAGTACAC (((..(((....)))))): -12.5 kcal/mol and 27.5 °C.
The matching figures for GTGAATGAAAATTCAC ((((((....)))))): -29.8 kcal/mol and 52.3 °C.
Turning to GTGAATGGAAACATCCAC (((.(((....))).))), the folding enthalpy in data set [1] was -24.1 kcal/mol. For the same sequence, the Tm in data set [2] amounted to 34.6 °C.
As to GTGACAGGAAACCGTCAC (((((.(....).))))), the folding enthalpy in data set [1] was -34.6 kcal/mol. In data set [2], the Tm amounted to 50.4 °C.
As for GTGACCGAAAGGTGACAC ((((((....)))..))), in data set [1], the folding enthalpy was -16 kcal/mol. Further, in data set [2], the Tm worked out at 42.8 °C.
For the sequence GTGACCGAAAGGTTCAC ((((((....))).))), in data set [1], the folding enthalpy was -29.5 kcal/mol. Besides, the Tm in data set [2] was 53 °C.
In the case of GTGACCGGAAACGACCAC (((..((....))..))), the folding enthalpy in data set [1] was -21.2 kcal/mol. The Tm in data set [2] is 30.4 °C.
For GTGACCGGAAACGATCAC ((((.((....)).)))), the folding enthalpy in data set [1] was -39.6 kcal/mol. In data set [2], the Tm came to 46.6 °C.
The matching figures for GTGACCGGAAACGGCCAC (((.(((....))).))): -39 kcal/mol and 54.2 °C.
The matching figures for GTGACCGGAAACGGTTAC ((.((((....)))).)): -26.4 kcal/mol and 54.9 °C.
The matching figures for GTGACGCGAAAGCGCAC (((.(((....)))))): -15 kcal/mol and 58.8 °C.
In the case of GTGACGGGAAACTGTCGC (.(((.(....).))).), in data set [1], the folding enthalpy is -28.2 kcal/mol. In addition, the Tm in data set [2] was found to be 45.8 °C.
The matching figures for GTGACTCGAAAGAGCAC (((.(((....)))))): -26.2 kcal/mol and 48.1 °C.
GTGACTCGAAAGAGGCAC (((.(((....))).))): the folding enthalpy in data set [1] was -34.4 kcal/mol. Besides, in data set [2], the Tm worked out at 67.9 °C.
Take GTGACTGGAAACAGTCGC (.(((((....))))).): the folding enthalpy in data set [1] was -30.6 kcal/mol. For the same sequence, in data set [2], the Tm was 56.2 °C.
For GTGAGAGGAAACTTTCAC ((((.((....)).)))), the folding enthalpy in data set [1] was -23.8 kcal/mol. In data set [2], the Tm is 35.1 °C.
The matching figures for GTGAGCGAAAGCTAACAC ((((((....)))..))): -15.4 kcal/mol and 44 °C.
The matching figures for GTGAGCGAAAGCTAGCAC ((((((....)))..))): -11.4 kcal/mol and 40.4 °C.
The matching figures for GTGAGCGAAAGCTGCAC ((((((....))).))): -13.8 kcal/mol and 48.7 °C.
Regarding GTGAGCGAAAGCTGCCAC ((((((....)))..))), the folding enthalpy in data set [1] is -8.52 kcal/mol. Also, the Tm in data set [2] was 37.6 °C.
With GTGAGCGCGAAAGCGCAC (((..(((....)))))), the folding enthalpy in data set [1] was -11.1 kcal/mol. Also, the Tm in data set [2] is 52.2 °C.
Regarding GTGAGCTCGAAAGAGCAC (((..(((....)))))), the folding enthalpy in data set [1] is -9.96 kcal/mol. In data set [2], the Tm is 65 °C.
Turning to GTGAGGCCGAAAGGCCAC (((..(((....)))))), the folding enthalpy in data set [1] is -11.7 kcal/mol. Besides, in data set [2], the Tm turned out to be 50.3 °C.
The matching figures for GTGAGGGGAAACCCTCAC (((((((....))))))): -33.4 kcal/mol and 67.7 °C.
Consider GTGAGGGGAAACCCTCGC (.(((((....))))).), for which, in data set [1], the folding enthalpy is -34 kcal/mol. Also, the Tm in data set [2] came to 53.5 °C.
With GTGAGGGGAAACCTTCGC (.((.((....)).)).), the folding enthalpy in data set [1] was -21.5 kcal/mol. For the same sequence, the Tm in data set [2] worked out at 33.6 °C.
As for GTGAGTGGAAACACTTAC ((.((((....)))).)), in data set [1], the folding enthalpy was -28.8 kcal/mol. The Tm in data set [2] was 44.8 °C.
The matching figures for GTGAGTGGAAACATTCAC ((((.((....)).)))): -33.9 kcal/mol and 43.9 °C.
Consider GTGAGTGGAAACGTTCAC ((((..(....)..)))), for which the folding enthalpy in data set [1] is -11.2 kcal/mol. Moreover, the Tm in data set [2] amounted to 28.4 °C.
As for GTGATAGGAAACTACCAC (((.(((....))).))), in data set [1], the folding enthalpy was -27.3 kcal/mol. In data set [2], the Tm is 33.5 °C.
For the sequence GTGATATCGAAAGATCAC (((..(((....)))))), the folding enthalpy in data set [1] was -27.8 kcal/mol. In data set [2], the Tm turned out to be 37.1 °C.
For the sequence GTGATCCGAAAGGAGCAC (((.(((....))).))), the folding enthalpy in data set [1] is -41.5 kcal/mol. Besides, in data set [2], the Tm stood at 66.4 °C.
Consider GTGATCGAAAGATATCAC ((((((....)))..))), for which the folding enthalpy in data set [1] is -18 kcal/mol. The Tm in data set [2] worked out at 34.5 °C.
GTGATCGAAAGATGCCAC ((((((....)))..))): the folding enthalpy in data set [1] was -11.5 kcal/mol. The Tm in data set [2] was 24.4 °C.
The matching figures for GTGATCGAAAGATTTCAC ((((((....)))..))): -14.3 kcal/mol and 27.6 °C.
The matching figures for GTGATCGGAAACGACCAC (((.(((....))).))): -42 kcal/mol and 47.6 °C.
GTGATCGGAAACGATCGC (.(((((....))))).): the folding enthalpy in data set [1] is -36.4 kcal/mol. In data set [2], the Tm stood at 57.6 °C.
In the case of GTGATGGAAACATCAC ((((((....)))))), in data set [1], the folding enthalpy was -41.8 kcal/mol. Besides, the Tm in data set [2] amounted to 56.7 °C.
The matching figures for GTGATGGCGAAAGCCCAC (((..(((....)))))): -14.6 kcal/mol and 41.2 °C.
The matching figures for GTGATGGGAAACCATCAC (((((((....))))))): -43.8 kcal/mol and 64.6 °C.
The matching figures for GTGATGGGAAACTGTCAC ((((..(....)..)))): -32.5 kcal/mol and 39.1 °C.
With GTGATTGCGAAAGCACAC (((..(((....)))))), the folding enthalpy in data set [1] is -14.4 kcal/mol. In addition, in data set [2], the Tm was 38.1 °C.
The matching figures for GTGCAACGAAAGTTACAC (((.(((....))).))): -22.6 kcal/mol and 44.9 °C.
For GTGCAAGAAATTGCAC ((((((....)))))), the folding enthalpy in data set [1] was -36.2 kcal/mol. Moreover, the Tm in data set [2] stood at 56.6 °C.
The matching figures for GTGCAAGCGAAAGCTCAC (((..(((....)))))): -13.4 kcal/mol and 42.9 °C.
Regarding GTGCAAGGAAACTCGCAC ((((.((....)).)))), in data set [1], the folding enthalpy was -31.7 kcal/mol. Also, the Tm in data set [2] was found to be 45.1 °C.
As to GTGCAAGGAAACTTGTGC (..((((....))))..), the folding enthalpy in data set [1] was -22.4 kcal/mol. For the same sequence, the Tm in data set [2] is 37.4 °C.
Take GTGCACCGAAAGGTCCAC (((.(((....))).))): in data set [1], the folding enthalpy is -27.3 kcal/mol. The Tm in data set [2] worked out at 45.2 °C.
As for GTGCACGAAAGTGCCCAC ((((((....)))..))), the folding enthalpy in data set [1] was -7.58 kcal/mol. In addition, the Tm in data set [2] is 40.7 °C.
For GTGCACGAAAGTGCGCAC ((((((....)))..))), the folding enthalpy in data set [1] is -10.5 kcal/mol. For the same sequence, in data set [2], the Tm came to 58 °C.
In the case of GTGCACGAAAGTGCTCAC ((((((....)))..))), the folding enthalpy in data set [1] is -7.03 kcal/mol. For the same sequence, the Tm in data set [2] came out at 43.3 °C.
In the case of GTGCAGAAATGCAC (((((....))))), the folding enthalpy in data set [1] was -25.6 kcal/mol. Besides, the Tm in data set [2] stood at 57.1 °C.
The matching figures for GTGCAGCCGAAAGGCCAC (((..(((....)))))): -12.7 kcal/mol and 49.1 °C.
The matching figures for GTGCAGCGAAAGCTACAC (((.(((....))).))): -31 kcal/mol and 54.1 °C.
